Test results as given in ChEMBL document CHEMBL4819017 (Eur J Med Chem, 2021).

How the values were obtained:
[1] = biological target: Phosphatidylinositol 4,5-bisphosphate 3-kinase catalytic subunit alpha isoform (Homo sapiens, UniProt P42336); test: Inhibition of human full length p110alpha (1 to 1068 residues) expressed in baculovirus-infected Sf21 cells by ADP-Hunter Plus assay
[2] = biological target: Serine/threonine-protein kinase mTOR (Homo sapiens, UniProt P42345); test: Inhibition of recombinant human GST tagged mTOR (1360 to 2549 residues) expressed in baculovirus expression system measured by LanthaScreen assay
Procedure, shortened: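 mTOR inhibition measured by LanthaScreen assay; IC50 values average two independent experiments.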

Homo sapiens = organism: Homo sapiens; test: Selectivity ratio of IC50 for recombinant human GST tagged mTOR (1360 to 2549 residues) expressed in baculovirus expression system to IC50 for human full length p110alpha (1 to 1068 residues) expressed in baculovirus-infected Sf21 cells
Procedure, shortened: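 mTOR activity measured by LanthaScreen assay. PI3K-α activity measured by ADP Hunter Plus (ADP accumulation, fluorescence ex 544/em 580 nm), normalized to no-compound control and fitted to a sigmoid dose-response curve. IC50s are the average of two independent experiments. Ratio is mTOR IC50 over PI3K-α IC50.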

[3] = Inhibition of PI3K/mTOR in human U2OS cells assessed as inhibition of AKT1 phosphorylation at Ser473 residue by C-ELISA; assay type: cell-based
Procedure, shortened: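 U2OS osteosarcoma cells grown in 0.1% FBS and serum-stimulated. Endogenous phospho-AKT1 Ser473 quantified by cell-based ELISA with chemiluminescent substrate. Signal plotted against inhibitor concentration and fitted to a sigmoid dose-response curve.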

[4] = AUC (infinity) in BALB/c mouse at 5 mg/kg, iv measured for 8 hrs; assay type: ADME, organism-based; set-up: route intravenous, dose 5 mg/kg, time 8 hrs; conditions: in vivo
Procedure, shortened: (§1)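 BALB/c mice dosed I.V. or P.O. at the stated dose; plasma levels followed for 8 h. Parameters from noncompartmental analysis: AUC (h.ng/ml), T1/2 (h), Cl (L/h/Kg), Vd (L/Kg), Cmax (ng/ml), Tmax (h).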

[5] = Metabolic stability in human liver microsomes assessed as parent compound remaining in presence of NADPH regenerating system at 0.5 uM measured after 15 mins by LC-MS/MS analysis; assay type: ADME, Microsome; conditions: read-out: Stabilty
Procedure, shortened: (§2)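 Human, mouse or rat liver microsomes at 0.5 mg/ml protein with compound at 0.5 µM and NADPH-regenerating system, 37 °C with shaking. Control wells contain 0.1 M potassium phosphate instead of the regenerating system. Reaction stopped with acetonitrile/0.1% formic acid, centrifuged, supernatant analyzed by LC-MS/MS. Result is percent parent compound remaining.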

[6] = Metabolic stability in mouse liver microsomes assessed as parent compound remaining in presence of NADPH regenerating system at 0.5 uM measured after 15 mins by LC-MS/MS analysis; assay type: ADME, Microsome; conditions: read-out: Stabilty; procedure, shortened: as §2
[7] = Metabolic stability in rat liver microsomes assessed as parent compound remaining in presence of NADPH regenerating system at 0.5 uM measured after 15 mins by LC-MS/MS analysis; assay type: ADME, Microsome; conditions: read-out: Stabilty; procedure, shortened: as §2
Cytochrome P450 1A2 = biological target: T1, Cytochrome P450 1A2 (Homo sapiens, UniProt P05177); test: Inhibition of CYP1A2 (unknown origin) using Luciferin-ME as substrate at 10 uM preincubated with enzyme and substrate for 5 mins followed by addition of NADPH regeneration system and measured after 60 mins by luminescence method; assay type: ADME
T1 sequence (P05177 whole entry): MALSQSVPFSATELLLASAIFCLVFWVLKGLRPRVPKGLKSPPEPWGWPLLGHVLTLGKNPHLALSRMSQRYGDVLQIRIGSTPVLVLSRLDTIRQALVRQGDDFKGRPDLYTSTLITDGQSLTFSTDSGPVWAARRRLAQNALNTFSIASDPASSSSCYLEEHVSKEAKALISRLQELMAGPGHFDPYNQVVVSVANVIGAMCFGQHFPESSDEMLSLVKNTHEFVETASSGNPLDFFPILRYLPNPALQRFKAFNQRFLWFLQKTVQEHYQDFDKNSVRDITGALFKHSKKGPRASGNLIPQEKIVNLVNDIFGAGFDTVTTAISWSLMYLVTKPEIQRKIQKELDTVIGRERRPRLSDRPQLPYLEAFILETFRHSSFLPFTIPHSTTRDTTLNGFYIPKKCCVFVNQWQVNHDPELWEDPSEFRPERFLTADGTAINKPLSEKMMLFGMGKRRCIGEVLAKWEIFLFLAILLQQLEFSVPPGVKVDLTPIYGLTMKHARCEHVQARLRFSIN
Procedure, shortened: (§3)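 P450-Glo luminescence assays with these substrates: Luciferin-ME (CYP1A2), Luciferin-PPXE (CYP3A4), Luciferin-H (CYP2C9), LuciferinH-EG (CYP2C19), Luciferin-ME-EG (CYP2D6). Compounds run in 1/3 serial dilutions from 10 µM in 0.5% DMSO with enzyme and substrate. After 5 min preincubation, NADPH regeneration reagent added; 60 min at 37 °C, then detection reagent for 30 min. Background subtracted.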

Cytochrome P450 3A4 = Cytochrome P450 3A4 (Homo sapiens, UniProt P08684); test: Inhibition of CYP3A4 (unknown origin) using Luciferin-PPXE as substrate at 10 uM preincubated with enzyme and substrate for 5 mins followed by addition of NADPH regeneration system and measured after 60 mins by luminescence method; assay type: ADME; procedure, shortened: as §3
Chain of Cytochrome P450 3A4 (P08684 whole entry): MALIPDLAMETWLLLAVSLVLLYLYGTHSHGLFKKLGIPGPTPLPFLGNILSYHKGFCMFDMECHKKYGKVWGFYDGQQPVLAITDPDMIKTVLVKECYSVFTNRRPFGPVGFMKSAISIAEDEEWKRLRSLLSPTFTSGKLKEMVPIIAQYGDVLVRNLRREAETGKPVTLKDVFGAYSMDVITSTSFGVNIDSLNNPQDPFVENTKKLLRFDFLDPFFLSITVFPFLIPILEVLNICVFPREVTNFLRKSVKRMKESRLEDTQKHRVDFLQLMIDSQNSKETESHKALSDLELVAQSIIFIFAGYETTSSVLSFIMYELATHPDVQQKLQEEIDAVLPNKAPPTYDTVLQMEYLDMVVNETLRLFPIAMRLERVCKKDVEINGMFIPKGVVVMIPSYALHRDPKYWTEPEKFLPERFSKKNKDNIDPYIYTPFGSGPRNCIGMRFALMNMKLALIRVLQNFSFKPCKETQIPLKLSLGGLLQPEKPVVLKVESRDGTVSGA

Cytochrome P450 2C9 = Cytochrome P450 2C9 (Homo sapiens, UniProt P11712); test: Inhibition of CYP2C9 (unknown origin) using Luciferin-H as substrate at 10 uM preincubated with enzyme and substrate for 5 mins followed by addition of NADPH regeneration system and measured after 60 mins by luminescence method; assay type: ADME; procedure, shortened: as §3
Chain of Cytochrome P450 2C9 (P11712 whole entry): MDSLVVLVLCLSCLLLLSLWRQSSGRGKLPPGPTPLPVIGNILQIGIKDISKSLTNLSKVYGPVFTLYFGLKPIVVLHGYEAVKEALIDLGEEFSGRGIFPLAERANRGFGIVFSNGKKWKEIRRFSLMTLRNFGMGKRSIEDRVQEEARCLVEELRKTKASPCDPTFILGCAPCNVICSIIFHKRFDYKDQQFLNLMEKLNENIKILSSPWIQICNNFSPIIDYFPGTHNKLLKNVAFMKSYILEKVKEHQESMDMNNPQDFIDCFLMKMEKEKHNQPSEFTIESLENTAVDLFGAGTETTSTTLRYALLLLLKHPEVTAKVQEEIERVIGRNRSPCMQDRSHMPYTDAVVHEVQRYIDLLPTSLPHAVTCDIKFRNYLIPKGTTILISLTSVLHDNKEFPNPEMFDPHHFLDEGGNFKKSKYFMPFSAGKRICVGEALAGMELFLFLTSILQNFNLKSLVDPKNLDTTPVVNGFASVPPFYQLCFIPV

Cytochrome P450 2C19 = Cytochrome P450 2C19 (Homo sapiens, UniProt P33261); test: Inhibition of CYP2C19 (unknown origin) using LuciferinH-EG as substrate at 10 uM preincubated with enzyme and substrate for 5 mins followed by addition of NADPH regeneration system and measured after 60 mins by luminescence method; assay type: ADME; procedure, shortened: as §3
Chain of Cytochrome P450 2C19 (P33261 whole entry): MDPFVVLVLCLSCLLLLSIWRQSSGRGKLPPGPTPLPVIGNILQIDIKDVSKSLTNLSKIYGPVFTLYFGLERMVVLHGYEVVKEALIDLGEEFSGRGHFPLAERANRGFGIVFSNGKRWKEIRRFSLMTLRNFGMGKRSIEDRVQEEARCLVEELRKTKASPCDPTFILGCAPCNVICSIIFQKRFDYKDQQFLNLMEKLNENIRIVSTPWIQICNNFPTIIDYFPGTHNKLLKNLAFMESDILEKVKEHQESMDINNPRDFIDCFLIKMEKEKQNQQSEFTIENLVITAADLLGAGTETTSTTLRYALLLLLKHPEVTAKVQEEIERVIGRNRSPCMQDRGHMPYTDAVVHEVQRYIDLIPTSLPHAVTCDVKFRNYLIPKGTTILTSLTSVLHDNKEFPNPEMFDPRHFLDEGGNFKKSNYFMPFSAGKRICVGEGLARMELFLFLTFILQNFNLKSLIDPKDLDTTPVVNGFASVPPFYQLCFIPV

Cytochrome P450 2D6 = Cytochrome P450 2D6 (Homo sapiens, UniProt P10635); test: Inhibition of CYP2D6 (unknown origin) using Luciferin-ME-EG as substrate at 10 uM preincubated with enzyme and substrate for 5 mins followed by addition of NADPH regeneration system and measured after 60 mins by luminescence method; assay type: ADME; procedure, shortened: as §3
Chain of Cytochrome P450 2D6 (P10635 whole entry): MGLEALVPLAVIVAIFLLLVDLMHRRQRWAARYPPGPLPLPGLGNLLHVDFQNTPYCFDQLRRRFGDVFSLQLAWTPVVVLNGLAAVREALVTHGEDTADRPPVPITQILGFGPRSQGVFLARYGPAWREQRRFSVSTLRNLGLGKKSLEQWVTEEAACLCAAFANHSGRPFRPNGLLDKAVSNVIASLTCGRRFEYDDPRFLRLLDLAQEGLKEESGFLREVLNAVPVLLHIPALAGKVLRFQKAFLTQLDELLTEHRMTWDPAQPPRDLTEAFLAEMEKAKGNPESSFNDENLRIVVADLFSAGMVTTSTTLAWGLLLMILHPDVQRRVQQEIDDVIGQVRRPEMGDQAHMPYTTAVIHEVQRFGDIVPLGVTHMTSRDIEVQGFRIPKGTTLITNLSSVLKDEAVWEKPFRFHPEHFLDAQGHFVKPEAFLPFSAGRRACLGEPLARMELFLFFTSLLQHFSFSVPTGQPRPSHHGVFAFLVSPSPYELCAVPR

[8] = Half life in BALB/c mouse at 5 mg/kg, iv measured for 8 hrs; assay type: ADME, organism-based; conditions: in vivo; procedure, shortened: as §1
[9] = Clearance in BALB/c mouse at 5 mg/kg, iv measured for 8 hrs; assay type: ADME, organism-based; conditions: in vivo; procedure, shortened: as §1
[10] = Volume of distribution in BALB/c mouse at 5 mg/kg, iv measured for 8 hrs; assay type: ADME, organism-based; conditions: in vivo
Procedure, shortened: (§4)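 Dosing in BALB-C mice intravenously or orally, with plasma sampled over 8 h. Parameters (AUC, T1/2, Cl, Vd, Cmax, Tmax) come from a noncompartmental model. Units: AUC h.ng/ml, Vd L/Kg, Cmax ng/ml, Tmax h.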

[11] = Cmax in BALB/c mouse at 10 mg/kg, po measured for 8 hrs; assay type: ADME, organism-based; set-up: route oral, dose 10 mg/kg, time 8 hrs; conditions: in vivo; procedure, shortened: as §1
[12] = Tmax in BALB/c mouse at 10 mg/kg, po measured for 8 hrs; assay type: ADME, organism-based; conditions: in vivo; procedure, shortened: as §4
[13] = Half life in BALB/c mouse at 10 mg/kg, po measured for 8 hrs; assay type: ADME, organism-based; conditions: in vivo; procedure, shortened: as §1
[14] = AUC(infinity) in BALB/c mouse at 10 mg/kg, po measured for 8 hrs; assay type: ADME, organism-based; set-up: route oral, time 8 hrs, dose 10 mg/kg; conditions: in vivo; procedure, shortened: as §1
[15] = Oral bioavailability in BALB/c mouse at 10 mg/kg measured for 8 hrs; assay type: ADME, organism-based; conditions: in vivo; procedure, shortened: as §1
[16] = Plasma concentration in BALB/c mouse at 10 mg/kg, po measured for 8 hrs; assay type: ADME, organism-based; procedure, shortened: as §4
[17] = biological target: Voltage-gated inwardly rectifying potassium channel KCNH2 (Homo sapiens, UniProt Q12809); test: Inhibition of human ERG by fluorescence polarization assay
Chain of Voltage-gated inwardly rectifying potassium channel KCNH2 (Q12809 whole entry): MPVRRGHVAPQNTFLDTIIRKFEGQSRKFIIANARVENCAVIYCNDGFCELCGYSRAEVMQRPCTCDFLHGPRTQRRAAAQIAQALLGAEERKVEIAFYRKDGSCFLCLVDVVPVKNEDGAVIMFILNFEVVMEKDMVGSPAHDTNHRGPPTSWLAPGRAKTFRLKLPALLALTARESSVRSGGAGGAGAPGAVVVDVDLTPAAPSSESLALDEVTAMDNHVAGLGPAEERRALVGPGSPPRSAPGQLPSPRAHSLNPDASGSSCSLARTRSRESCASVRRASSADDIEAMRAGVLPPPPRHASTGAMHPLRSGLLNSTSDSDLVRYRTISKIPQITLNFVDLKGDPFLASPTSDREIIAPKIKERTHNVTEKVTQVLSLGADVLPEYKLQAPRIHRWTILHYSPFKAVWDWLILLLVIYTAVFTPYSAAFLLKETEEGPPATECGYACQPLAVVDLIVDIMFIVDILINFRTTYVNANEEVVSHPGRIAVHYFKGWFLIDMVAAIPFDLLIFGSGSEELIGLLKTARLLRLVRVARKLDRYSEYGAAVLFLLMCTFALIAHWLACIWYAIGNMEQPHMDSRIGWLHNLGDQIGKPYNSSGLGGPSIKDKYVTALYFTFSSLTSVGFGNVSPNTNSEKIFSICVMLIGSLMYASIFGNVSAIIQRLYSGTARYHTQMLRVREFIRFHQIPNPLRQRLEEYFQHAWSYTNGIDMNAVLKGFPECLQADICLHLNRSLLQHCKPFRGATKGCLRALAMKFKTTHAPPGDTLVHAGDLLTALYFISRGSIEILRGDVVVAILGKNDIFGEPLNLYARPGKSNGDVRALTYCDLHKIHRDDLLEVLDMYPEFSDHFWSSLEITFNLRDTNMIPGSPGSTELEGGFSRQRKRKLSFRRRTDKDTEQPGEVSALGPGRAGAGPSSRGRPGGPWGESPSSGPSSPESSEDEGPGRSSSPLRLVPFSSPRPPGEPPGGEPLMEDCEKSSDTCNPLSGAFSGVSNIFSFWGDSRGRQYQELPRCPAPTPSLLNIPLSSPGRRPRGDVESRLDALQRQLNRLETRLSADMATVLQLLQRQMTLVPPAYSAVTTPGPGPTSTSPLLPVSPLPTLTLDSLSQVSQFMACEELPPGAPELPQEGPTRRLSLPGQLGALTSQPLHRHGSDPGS
Procedure, shortened: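 Predictor h-ERG membrane preparations (sonicated) incubated with test compound dilutions and fluorescent tracer (working 4X tracer at 4 nM) at room temperature for ≥1 h. Read-out by fluorescence polarization, ex 530/25, em 590/35.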

Chain of Phosphatidylinositol 4,5-bisphosphate 3-kinase catalytic subunit alpha isoform (P42336 whole entry, the tested form may be a part, canonical isoform): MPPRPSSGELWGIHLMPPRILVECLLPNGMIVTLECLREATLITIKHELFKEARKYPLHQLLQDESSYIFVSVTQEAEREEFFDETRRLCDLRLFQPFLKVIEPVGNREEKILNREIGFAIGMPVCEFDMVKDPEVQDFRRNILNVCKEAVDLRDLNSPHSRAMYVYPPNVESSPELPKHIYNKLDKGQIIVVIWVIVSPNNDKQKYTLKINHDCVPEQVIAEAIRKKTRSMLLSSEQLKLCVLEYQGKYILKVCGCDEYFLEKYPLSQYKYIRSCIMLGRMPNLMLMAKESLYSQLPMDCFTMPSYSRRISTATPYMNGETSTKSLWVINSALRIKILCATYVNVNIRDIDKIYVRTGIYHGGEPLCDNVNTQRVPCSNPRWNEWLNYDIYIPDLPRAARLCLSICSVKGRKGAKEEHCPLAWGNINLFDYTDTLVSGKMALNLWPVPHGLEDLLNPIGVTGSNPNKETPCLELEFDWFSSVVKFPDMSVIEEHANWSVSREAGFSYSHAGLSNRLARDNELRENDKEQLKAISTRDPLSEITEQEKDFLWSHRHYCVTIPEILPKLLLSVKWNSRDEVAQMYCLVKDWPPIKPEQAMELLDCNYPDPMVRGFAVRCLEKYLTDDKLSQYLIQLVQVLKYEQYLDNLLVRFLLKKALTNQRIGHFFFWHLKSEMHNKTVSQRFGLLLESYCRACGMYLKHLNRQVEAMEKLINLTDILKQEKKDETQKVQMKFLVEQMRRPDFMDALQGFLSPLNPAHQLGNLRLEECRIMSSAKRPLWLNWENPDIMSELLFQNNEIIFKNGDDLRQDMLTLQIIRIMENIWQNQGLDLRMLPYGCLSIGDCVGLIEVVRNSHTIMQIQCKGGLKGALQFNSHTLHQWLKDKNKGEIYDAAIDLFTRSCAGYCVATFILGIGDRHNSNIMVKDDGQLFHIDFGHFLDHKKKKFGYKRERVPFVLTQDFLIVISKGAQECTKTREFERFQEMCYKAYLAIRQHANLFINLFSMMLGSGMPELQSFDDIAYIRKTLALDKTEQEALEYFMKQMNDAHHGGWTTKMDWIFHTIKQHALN

| SMILES | IC50 [1] | IC50 [2] | Ratio IC50 (Homo sapiens) | EC50 [3] | AUC(0-inf) [4] | remaining at 0.25 h, 0.5 µM [5] | remaining at 0.25 h, 0.5 µM [6] | remaining at 0.25 h, 0.5 µM [7] | IC50 (Cytochrome P450 1A2) | IC50 (Cytochrome P450 3A4) | IC50 (Cytochrome P450 2C9) | IC50 (Cytochrome P450 2C19) | IC50 (Cytochrome P450 2D6) | half-life [8] | clearance [9] | Vd [10] | Cmax [11] | Tmax [12] | half-life [13] | AUC(0-inf) [14] | other results |
| --- | --- | --- | --- | --- | --- | --- | --- | --- | --- | --- | --- | --- | --- | --- | --- | --- | --- | --- | --- | --- | --- |
| COc1ncc2cc1NS(=O)(=O)c1cc(c(F)cc1F)C(=O)NCc1cncc(c1)-c1ccnc3ccc-2cc13 | 0.0008 µM | 0.0223 µM | 27.8 | 0.0107 µM | 9470 ng·h/mL | 89% | 88% | 97% | > 30 µM | > 30 µM | 8.3 µM | > 30 µM | > 30 µM | 0.57 h | 8.83 mL/min/kg | 0.28 L/kg | 3390 ng/mL | 0.25 h | 2.78 h | 7680 ng·h/mL | bioavailability [15]: 40.6%; concentration at 8 h [16]: 264 ng/mL; IC50 [17]: > 30 µM |
| COc1ncc2cc1NS(=O)(=O)c1cccc(c1)C(=O)NCc1cncc(c1)-c1ncnc3ccc-2cc13 | 0.0013 µM | 0.0049 µM | 3.8 | 0.0206 µM | 9200 ng·h/mL | 80% | 76% | 86% | > 30 µM | > 30 µM | > 30 µM | > 30 µM | > 30 µM | 2.91 h | 9 mL/min/kg | 0.59 L/kg | 1270 ng/mL | 0.16 h | 5.68 h | 8760 ng·h/mL | bioavailability [15]: 47.6%; concentration at 8 h [16]: 424 ng/mL; IC50 [17]: > 30 µM |
